According to paper PMC355911 (Journal of Insect Science, 2002):

Assays:
DmEcR/DmUSP = biological target: T1, DmEcR/DmUSP (Drosophila melanogaster, UniProt P34021); experiment: UV-irradiation of receptor complex with ligand, then [3H]ponasterone A binding; settings: ligand 100 nM, 350 nm for 20 min, [3H]ponA 2.55 nM
T1 sequence (P34021 1-878): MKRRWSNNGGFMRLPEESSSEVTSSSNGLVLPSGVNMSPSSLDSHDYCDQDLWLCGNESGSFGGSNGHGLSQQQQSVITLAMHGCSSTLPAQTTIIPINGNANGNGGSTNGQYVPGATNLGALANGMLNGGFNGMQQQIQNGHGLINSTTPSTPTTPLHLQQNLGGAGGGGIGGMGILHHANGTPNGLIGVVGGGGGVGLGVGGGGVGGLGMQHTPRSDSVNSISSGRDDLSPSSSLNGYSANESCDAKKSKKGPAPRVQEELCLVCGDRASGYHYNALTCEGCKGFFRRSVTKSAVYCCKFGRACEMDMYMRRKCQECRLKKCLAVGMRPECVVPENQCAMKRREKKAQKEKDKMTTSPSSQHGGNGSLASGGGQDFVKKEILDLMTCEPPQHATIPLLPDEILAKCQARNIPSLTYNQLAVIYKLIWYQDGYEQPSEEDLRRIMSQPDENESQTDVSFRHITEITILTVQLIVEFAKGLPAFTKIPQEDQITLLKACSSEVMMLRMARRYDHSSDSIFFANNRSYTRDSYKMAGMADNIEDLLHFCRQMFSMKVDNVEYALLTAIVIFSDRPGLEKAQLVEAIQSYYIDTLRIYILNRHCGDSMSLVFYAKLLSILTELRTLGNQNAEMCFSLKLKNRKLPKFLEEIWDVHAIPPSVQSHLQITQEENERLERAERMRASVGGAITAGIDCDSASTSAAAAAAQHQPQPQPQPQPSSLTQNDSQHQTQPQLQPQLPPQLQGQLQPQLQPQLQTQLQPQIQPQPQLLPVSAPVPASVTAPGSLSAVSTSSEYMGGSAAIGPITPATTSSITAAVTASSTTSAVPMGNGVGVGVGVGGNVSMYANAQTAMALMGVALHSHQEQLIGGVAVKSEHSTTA
T1 sequence (P20153 1-508 partner): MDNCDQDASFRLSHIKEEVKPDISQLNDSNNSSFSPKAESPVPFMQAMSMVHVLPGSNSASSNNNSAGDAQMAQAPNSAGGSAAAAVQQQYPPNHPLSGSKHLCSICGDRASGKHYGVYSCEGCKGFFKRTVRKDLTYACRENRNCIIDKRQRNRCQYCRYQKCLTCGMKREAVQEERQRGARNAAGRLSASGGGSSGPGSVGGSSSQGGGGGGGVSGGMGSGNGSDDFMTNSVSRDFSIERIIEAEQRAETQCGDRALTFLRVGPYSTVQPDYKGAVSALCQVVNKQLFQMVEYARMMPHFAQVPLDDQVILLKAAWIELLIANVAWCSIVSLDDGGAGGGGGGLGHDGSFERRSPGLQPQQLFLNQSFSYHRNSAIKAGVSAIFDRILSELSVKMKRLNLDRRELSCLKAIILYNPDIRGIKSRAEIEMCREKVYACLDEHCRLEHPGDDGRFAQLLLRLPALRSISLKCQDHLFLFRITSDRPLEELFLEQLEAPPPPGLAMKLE
How it was run: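 Crude extracts of bacterially expressed DmEcR/DmUSP were incubated with 100 nM ligand at 7°C for 16 h to equilibrium. Samples were irradiated in quartz tubes on a merry-go-round at 350 nm for 20 min, with non-irradiated controls. Unbound steroid was stripped with fatty-acid-free BSA plus dextran-coated charcoal (10 mM Tris/HCl, pH 7.2), 5 min ice-cold, then spun at 13,000 × g. Supernatant was equilibrated with 2.55 nM [3H]ponA at 7°C, DCC-stripped again, and scintillation-counted. Duplicates.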

CfEcR/CfUSP = biological target: T2, CfEcR/CfUSP (Choristoneura fumiferana, UniProt O77255); experiment: UV-irradiation of receptor complex with ligand, then [3H]ponasterone A binding; settings: ligand 100 nM, 350 nm for 20 min, [3H]ponA 2.55 nM
T2 sequence (O77255 1-541): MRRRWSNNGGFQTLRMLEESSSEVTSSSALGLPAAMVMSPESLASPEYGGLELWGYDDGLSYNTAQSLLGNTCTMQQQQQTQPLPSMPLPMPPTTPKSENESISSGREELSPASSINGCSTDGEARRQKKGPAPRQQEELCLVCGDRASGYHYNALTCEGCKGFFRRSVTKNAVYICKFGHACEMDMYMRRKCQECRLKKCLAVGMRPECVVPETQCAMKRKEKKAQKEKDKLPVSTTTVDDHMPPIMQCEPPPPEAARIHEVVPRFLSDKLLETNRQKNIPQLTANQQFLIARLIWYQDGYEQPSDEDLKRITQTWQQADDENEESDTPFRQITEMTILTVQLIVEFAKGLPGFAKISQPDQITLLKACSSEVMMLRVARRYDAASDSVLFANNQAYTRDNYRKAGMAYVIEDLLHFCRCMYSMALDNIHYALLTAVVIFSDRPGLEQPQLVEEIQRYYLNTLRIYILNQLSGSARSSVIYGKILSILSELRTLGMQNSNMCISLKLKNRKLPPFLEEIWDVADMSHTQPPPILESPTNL
T2 sequence (O76202 1-472 partner): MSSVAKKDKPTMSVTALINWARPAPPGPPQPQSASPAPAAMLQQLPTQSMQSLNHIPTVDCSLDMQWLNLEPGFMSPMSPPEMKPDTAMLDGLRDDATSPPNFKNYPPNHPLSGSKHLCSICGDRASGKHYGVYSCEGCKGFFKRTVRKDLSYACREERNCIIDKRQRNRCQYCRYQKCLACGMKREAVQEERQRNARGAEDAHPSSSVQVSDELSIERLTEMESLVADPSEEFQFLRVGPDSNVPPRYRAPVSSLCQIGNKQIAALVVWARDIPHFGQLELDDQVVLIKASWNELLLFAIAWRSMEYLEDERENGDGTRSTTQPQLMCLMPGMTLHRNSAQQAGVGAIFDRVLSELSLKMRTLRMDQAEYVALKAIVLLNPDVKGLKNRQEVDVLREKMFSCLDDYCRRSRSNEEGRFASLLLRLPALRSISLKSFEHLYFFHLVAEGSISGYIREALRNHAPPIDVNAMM

binding capacity for [3H]ponasterone A after irradiation with ligand (in words) (DmEcR/DmUSP; listed as 20E)	binding capacity for [3H]ponasterone A after irradiation with ligand (in words) (CfEcR/CfUSP; listed as 20E)	Compound	binding capacity for [3H]ponasterone A after irradiation with ligand (in words) (DmEcR/DmUSP)	binding capacity for [3H]ponasterone A after irradiation with ligand (in words) (CfEcR/CfUSP)
–	–	CC(C)CC[C@@H](O)[C@](C)(O)[C@H]1CC[C@@]2(O)C3=CC(=O)[C@@H]4C[C@@H](O)[C@@H](O)C[C@]4(C)C3=CC[C@]12C [compound 5, dacryhainansterone]	significantly reduced	significantly reduced
no blocking	no blocking	CC(C)(O)CC[C@@H](O)[C@](C)(O)[C@H]1CC[C@@]2(O)C3=CC(=O)[C@@H]4C[C@@H](O)[C@@H](O)C[C@]4(C)[C@H]3CC[C@]12C [compound 1, 20-hydroxyecdysone]	–	–
